Measured values taken from ChEMBL document CHEMBL2150914, “Synthesis and biological evaluation of N-arylbenzo[b]thieno[3,2-d]pyrimidin-4-amines and their pyrido and pyrazino analogues as Ser/Thr kinase inhibitors” (Eur J Med Chem, 2012).

Columns and labels:
[1] = biological target: Cyclin-dependent kinase 5/CDK5 activator 1 (Homo sapiens, UniProt Q00535); test: Inhibition of human recombinant GST-tagged CDK5/p25 expressed in Escherichia coli using histone H1 as substrate and [gamma32P]ATP after 30 mins by scintillation counting
Sequence of Cyclin-dependent kinase 5/CDK5 activator 1 (Q00535 whole entry): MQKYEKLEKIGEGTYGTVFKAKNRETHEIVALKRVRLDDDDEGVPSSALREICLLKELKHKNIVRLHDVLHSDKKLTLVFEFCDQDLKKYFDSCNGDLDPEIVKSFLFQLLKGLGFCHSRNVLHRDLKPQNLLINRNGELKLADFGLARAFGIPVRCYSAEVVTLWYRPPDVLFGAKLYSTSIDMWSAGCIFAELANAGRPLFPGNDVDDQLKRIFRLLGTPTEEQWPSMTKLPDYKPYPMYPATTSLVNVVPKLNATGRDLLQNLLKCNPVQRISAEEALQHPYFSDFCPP
Sequence of Cyclin-dependent kinase 5/CDK5 activator 1 (Q15078 whole entry, further chain): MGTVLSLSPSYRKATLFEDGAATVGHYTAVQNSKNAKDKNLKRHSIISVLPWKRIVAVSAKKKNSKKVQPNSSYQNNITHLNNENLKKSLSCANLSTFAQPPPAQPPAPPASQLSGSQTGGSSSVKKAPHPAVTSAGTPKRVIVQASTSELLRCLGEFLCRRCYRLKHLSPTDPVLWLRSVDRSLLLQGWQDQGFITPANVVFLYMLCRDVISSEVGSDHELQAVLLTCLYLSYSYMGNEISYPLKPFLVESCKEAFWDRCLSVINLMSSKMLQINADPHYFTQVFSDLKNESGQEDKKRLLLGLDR

[2] = biological target: Glycogen synthase kinase-3 (Sus scrofa, UniProt B2LUN4+I6LNT8); test: Inhibition of pig GSK3alpha/beta isolated from brain using YRRAAVPPSPSLSRHSSPHQpSEDEEE as substrate and [gamma32P]ATP after 30 mins by scintillation counting
Outline: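 Assay run at 30 °C in one of two buffers: buffer A (Tris-HCl pH 7.5 with MgCl2, EGTA, DTT, heparin) or buffer B (Mops pH 7.2 with beta-glycerophosphate, EGTA, MgCl2, DTT, vanadate). Peptide substrate. Blank values subtracted and activity expressed as % of maximal, uninhibited activity. Controls with matching DMSO dilutions.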

[3] = Inhibition of pig CK1delta/epsilon isolated from brain using RRKHAAIGpSAYSITA as substrate and [gamma32P]ATP after 30 mins by scintillation counting; set-up: species or system Sus scrofa
[4] = biological target: Dual specificity tyrosine-phosphorylation-regulated kinase 1A (Rattus norvegicus, UniProt Q63470); test: Inhibition of rat recombinant GST-tagged DYRK1A expressed in Escherichia coli using KKISGRLSPIMTEQ as substrate and [gamma32P]ATP after 30 mins by scintillation counting
Outline: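 Rat DYRK1A, expressed in E. coli as a GST fusion and purified on glutathione-agarose. Blanks subtracted. Activity given as % of uninhibited maximum. DMSO dilution controls.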

[5] = biological target: Dual specificity protein kinase CLK1 (Homo sapiens, UniProt P49759); test: Inhibition of human recombinant GST-tagged CLK1 expressed in Escherichia coli using GRSRSRSRSRSR as substrate and [gamma32P]ATP after 30 mins by scintillation counting
Sequence of Dual specificity protein kinase CLK1 (P49759 whole entry): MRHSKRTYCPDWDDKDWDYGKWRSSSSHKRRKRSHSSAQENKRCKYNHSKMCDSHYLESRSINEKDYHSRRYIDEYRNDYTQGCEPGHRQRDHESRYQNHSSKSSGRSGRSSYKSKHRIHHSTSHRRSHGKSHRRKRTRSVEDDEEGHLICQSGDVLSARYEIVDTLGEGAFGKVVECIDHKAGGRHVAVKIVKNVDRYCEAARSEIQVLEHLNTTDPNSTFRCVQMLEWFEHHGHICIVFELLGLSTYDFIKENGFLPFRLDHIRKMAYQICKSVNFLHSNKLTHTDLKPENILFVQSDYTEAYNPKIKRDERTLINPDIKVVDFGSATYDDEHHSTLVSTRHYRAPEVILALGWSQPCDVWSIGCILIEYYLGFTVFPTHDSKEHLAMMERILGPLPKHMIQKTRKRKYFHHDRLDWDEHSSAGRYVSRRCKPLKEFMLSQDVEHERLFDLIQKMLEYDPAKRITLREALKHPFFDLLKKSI

| Structure (SMILES) | IC50 [1] | IC50 [2] | IC50 [3] | IC50 [4] | IC50 [5] |
| --- | --- | --- | --- | --- | --- |
| COc1cc(Nc2ncnc3c2sc2nccnc23)cc(OC)c1 | > 10 µM | > 10 µM | 7.8 µM | > 10 µM |  |
| COc1cc(Nc2ncnc3c2sc2cccnc23)cc(OC)c1OC | > 10 µM | > 10 µM | 4.1 µM | > 10 µM | > 10 µM |
| COc1ccc(Nc2ncnc3c2sc2ncccc23)cc1OC | > 10 µM | > 10 µM | > 10 µM | 2.9 µM | 3.4 µM |
| c1ccc(Nc2ncnc3c2sc2ccccc23)cc1 | > 10 µM | > 10 µM | > 10 µM | > 10 µM |  |
| Fc1cc(Br)ccc1Nc1ncnc2c1sc1cccnc12 | > 10 µM | > 10 µM | 11 µM | 7.3 µM | > 10 µM |
| COc1cc(Nc2ncnc3c2sc2ccccc23)cc(OC)c1 | > 10 µM | > 10 µM | > 10 µM | > 10 µM |  |
| c1cnc2sc3c(Nc4ccc5c(c4)OCCO5)ncnc3c2c1 | > 10 µM | > 10 µM | > 10 µM | > 10 µM | > 10 µM |
| c1cnc2c(n1)sc1c(Nc3ccc4c(c3)OCO4)ncnc12 | > 10 µM | > 10 µM | > 10 µM | > 10 µM |  |
| O=[N+]([O-])c1cc(Nc2ncnc3c2sc2ncccc23)ccc1O | > 10 µM | > 10 µM | > 10 µM | > 10 µM | > 10 µM |
| COc1ccc(Nc2ncnc3c2sc2ncccc23)cc1 | > 10 µM | > 10 µM | 0.52 µM | > 10 µM | 3.3 µM |
| Nc1ncnc2c1sc1nccnc12 | > 10 µM | > 10 µM | 2.4 µM | > 10 µM |  |
| Fc1cc(Br)ccc1Nc1ncnc2c1sc1ncccc12 | > 10 µM | > 10 µM | 0.28 µM | 0.89 µM | 2.1 µM |
| COc1ccc(Nc2ncnc3c2sc2cccnc23)cc1 | > 10 µM | > 10 µM | > 10 µM | > 10 µM | > 10 µM |
| c1ccc(Nc2ncnc3c2sc2nccnc23)cc1 | > 10 µM | > 10 µM | 5 µM | > 10 µM |  |
| COc1ccc(Nc2ncnc3c2sc2cccnc23)cc1OC | > 10 µM | > 10 µM | > 10 µM | 3.7 µM | > 10 µM |
| COc1cc(Nc2ncnc3c2sc2cccnc23)cc(OC)c1 | > 10 µM | > 10 µM | > 10 µM | > 10 µM | > 10 µM |
| COc1cc(Nc2ncnc3c2sc2ccccc23)cc(OC)c1OC | > 10 µM | > 10 µM | > 10 µM | > 10 µM |  |
| c1cnc2c(n1)sc1c(Nc3ccc4c(c3)OCCO4)ncnc12 | > 10 µM | > 10 µM | > 10 µM | > 10 µM |  |
| Fc1cc(Br)ccc1Nc1ncnc2c1sc1ccccc12 | > 10 µM | > 10 µM | > 10 µM | > 10 µM |  |
| O=[N+]([O-])c1cc(Nc2ncnc3c2sc2nccnc23)ccc1O | > 10 µM | > 10 µM | 1.4 µM | > 10 µM |  |

| Structure (SMILES) | IC50 [1] | IC50 [2] | IC50 [3] | IC50 [4] | IC50 [5] |
| --- | --- | --- | --- | --- | --- |
| c1ccc2c(c1)sc1c(Nc3ccc4c(c3)OCCO4)ncnc12 | > 10 µM | > 10 µM | > 10 µM | > 10 µM |  |
| c1ccc(Nc2ncnc3c2sc2cccnc23)cc1 | > 10 µM | > 10 µM | 1.6 µM | > 10 µM | > 10 µM |
| c1cnc2sc3c(Nc4ccc5c(c4)OCO5)ncnc3c2c1 | > 10 µM | > 10 µM | 0.44 µM | > 10 µM | 2.2 µM |
| c1cnc2c(c1)sc1c(Nc3ccc4c(c3)OCCO4)ncnc12 | > 10 µM | > 10 µM | > 10 µM | > 10 µM | > 10 µM |
| COc1cc(Nc2ncnc3c2sc2nccnc23)cc(OC)c1OC | > 10 µM | > 10 µM | > 10 µM | > 10 µM |  |
| Nc1ncnc2c1sc1ccccc12 | 5.2 µM | > 10 µM | 0.79 µM | 5.1 µM |  |
| COc1ccc(Nc2ncnc3c2sc2nccnc23)cc1 | > 10 µM | > 10 µM | > 10 µM | > 10 µM |  |
| COc1ccc(Nc2ncnc3c2sc2ccccc23)cc1OC | > 10 µM | > 10 µM | > 10 µM | 3.7 µM |  |
| Nc1ncnc2c1sc1ncccc12 | > 10 µM | > 10 µM | 0.031 µM | 2.8 µM | 0.68 µM |
| c1ccc2c(c1)sc1c(Nc3ccc4c(c3)OCO4)ncnc12 | > 10 µM | > 10 µM | > 10 µM | > 10 µM |  |
| COc1ccc(Nc2ncnc3c2sc2ccccc23)cc1 | > 10 µM | > 10 µM | > 10 µM | > 10 µM |  |
| COc1cc(Nc2ncnc3c2sc2ncccc23)cc(OC)c1OC | > 10 µM | > 10 µM | > 10 µM | > 10 µM | > 10 µM |
| Nc1ncnc2c1sc1cccnc12 | > 10 µM | > 10 µM | 1.8 µM | 6 µM | 5.2 µM |
| c1cnc2c(c1)sc1c(Nc3ccc4c(c3)OCO4)ncnc12 | > 10 µM | > 10 µM | > 10 µM | > 10 µM | > 10 µM |
| COc1cc(Nc2ncnc3c2sc2ncccc23)cc(OC)c1 | > 10 µM | > 10 µM | > 10 µM | > 10 µM | > 10 µM |
| COc1ccc(Nc2ncnc3c2sc2nccnc23)cc1OC | > 10 µM | > 10 µM | > 10 µM | > 10 µM |  |
| c1ccc(Nc2ncnc3c2sc2ncccc23)cc1 | > 10 µM | > 10 µM | 0.18 µM | > 10 µM | 4.5 µM |
| O=[N+]([O-])c1cc(Nc2ncnc3c2sc2ccccc23)ccc1O | > 10 µM | > 10 µM | > 10 µM | > 10 µM |  |
| Fc1cc(Br)ccc1Nc1ncnc2c1sc1nccnc12 | > 10 µM | > 10 µM | > 10 µM | > 10 µM |  |
| O=[N+]([O-])c1cc(Nc2ncnc3c2sc2cccnc23)ccc1O | > 10 µM | > 10 µM | 0.12 µM | 5.8 µM | > 10 µM |
